Experimental data reported in ChEMBL document CHEMBL1152806, “Discovery of a potent, selective, and orally efficacious pyrimidinooxazinyl bicyclooctaneacetic acid diacylglycerol acyltransferase-1 inhibitor” (J Med Chem, 2009).

How the values were obtained:
[1] = Lipophilicity, log D of the compound; type: physicochemical; conditions: octanol/water
[2] = Metabolic stability in rat alamethicin-activated microsomes assessed as conversion to acyl glucuronide form after 1 hr; type: ADME, Microsome
[3] = Metabolic stability in dog hepatocytes assessed as conversion to acyl glucuronide form after 2 hrs; type: ADME, cell-based, Canis lupus familiaris, Hepatocyte
HuTu80 = assay: Inhibition of triacylglycerol synthesis in human HuTu 80 cells after 30 mins; type: functional, cell-based; conditions: HuTu80, 0.5 h
Summary of the method: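 Confluent HuTu 80 cells in serum-free medium, preincubated 30 min with compound (0.1% DMSO final). Then given 0.12 mM sodium oleate plus 1 µCi/mL 14C-oleate complexed to 0.03 mM BSA. Cells solubilized in SDS and lipids extracted; 14C in triacylglycerol measured by normal-phase HPLC with radio-flow detection. Lowry protein determined.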

[4] = molecular target: T1, Diacylglycerol O-acyltransferase 2 (Homo sapiens) (UniProt Q96PD7); assay: Inhibition of human DGAT2 at 10 uM by liquid scintillography
T1 sequence (whole entry): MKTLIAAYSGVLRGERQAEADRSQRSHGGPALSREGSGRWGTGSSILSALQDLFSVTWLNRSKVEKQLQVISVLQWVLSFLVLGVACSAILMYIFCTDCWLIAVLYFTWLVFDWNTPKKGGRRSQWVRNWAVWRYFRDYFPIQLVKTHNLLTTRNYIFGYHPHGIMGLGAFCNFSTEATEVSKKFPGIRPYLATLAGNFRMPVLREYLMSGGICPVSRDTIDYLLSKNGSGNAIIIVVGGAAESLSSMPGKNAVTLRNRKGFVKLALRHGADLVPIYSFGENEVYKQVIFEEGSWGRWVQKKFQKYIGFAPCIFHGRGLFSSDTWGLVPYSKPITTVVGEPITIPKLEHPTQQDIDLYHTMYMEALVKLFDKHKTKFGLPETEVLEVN

[5] = molecular target: T2, Diacylglycerol O-acyltransferase 1 (Homo sapiens, UniProt O75907); assay: Inhibition of human recombinant DGAT1 expressed in Sf9 cells by liquid scintillography
T2 sequence (O75907 whole entry): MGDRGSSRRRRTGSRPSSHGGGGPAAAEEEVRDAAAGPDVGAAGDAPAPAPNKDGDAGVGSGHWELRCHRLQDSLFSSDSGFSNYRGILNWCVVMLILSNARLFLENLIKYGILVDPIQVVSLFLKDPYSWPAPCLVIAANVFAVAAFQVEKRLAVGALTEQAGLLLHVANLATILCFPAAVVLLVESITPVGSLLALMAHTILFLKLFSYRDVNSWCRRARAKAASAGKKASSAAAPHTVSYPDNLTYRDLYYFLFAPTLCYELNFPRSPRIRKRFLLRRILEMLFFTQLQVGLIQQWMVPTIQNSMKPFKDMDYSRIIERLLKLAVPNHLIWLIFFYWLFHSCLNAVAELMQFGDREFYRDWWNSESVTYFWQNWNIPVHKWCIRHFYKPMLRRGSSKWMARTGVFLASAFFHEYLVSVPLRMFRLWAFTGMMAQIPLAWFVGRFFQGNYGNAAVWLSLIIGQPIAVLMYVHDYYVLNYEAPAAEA

[6] = Plasma clearance in rat at 1 to 3 mg/kg; type: ADME, organism-based; set-up: dose 1-3 mg/kg
[7] = Half life in rat at 1 to 3 mg/kg, iv; type: ADME, organism-based; set-up: dose 1-3 mg/kg, route intravenous; conditions: in vivo
[8] = Half life in marmosets at 1 to 3 mg/kg, po; type: ADME, organism-based; set-up: dose 1-3 mg/kg, route oral; conditions: callitrichinae sp., in vivo
[9] = Metabolic stability in human alamethicin-activated microsomes assessed as conversion to acyl glucuronide form after 1 hr; type: ADME, Microsome
[10] = Half life in marmosets at 1 to 3 mg/kg, iv; type: ADME, organism-based; set-up: dose 1-3 mg/kg, route intravenous; conditions: callitrichinae sp., in vivo
Rattus norvegicus [11] = assay: Reduction of plasma triacylglycerol excursion in 14 hrs fasted Han-Wistar rat at 1 mg/kg, po treated 2 hrs before bolus corn oil administration measured 1.5 hrs post corn oil challenge by oral lipid tolerance test relative to control; type: functional; set-up: scale not given: the % may be the effect or the level left
Summary of the method: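 Male Han-Wistar rats (~230 g) on chow diet were fasted 14 h and given compound by oral gavage, suspended in HPMC/Tween. A corn oil bolus (5 mL/kg) followed 2 h later. After 1.5 h, blood was drawn from the abdominal vena cava and plasma TAG measured colorimetrically (GPO-PAP). Result is % reduction versus vehicle-treated controls; n = 6.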

[12] = Bioavailability in marmosets at 1 to 3 mg/kg; type: ADME, organism-based; conditions: callitrichinae sp., in vivo
[13] = molecular target: T3, Diacylglycerol O-acyltransferase 1 (Rattus norvegicus, UniProt Q9ERM3); assay: Inhibition of rat microsomal DGAT1 by liquid scintillography
T3 sequence (Q9ERM3 whole entry): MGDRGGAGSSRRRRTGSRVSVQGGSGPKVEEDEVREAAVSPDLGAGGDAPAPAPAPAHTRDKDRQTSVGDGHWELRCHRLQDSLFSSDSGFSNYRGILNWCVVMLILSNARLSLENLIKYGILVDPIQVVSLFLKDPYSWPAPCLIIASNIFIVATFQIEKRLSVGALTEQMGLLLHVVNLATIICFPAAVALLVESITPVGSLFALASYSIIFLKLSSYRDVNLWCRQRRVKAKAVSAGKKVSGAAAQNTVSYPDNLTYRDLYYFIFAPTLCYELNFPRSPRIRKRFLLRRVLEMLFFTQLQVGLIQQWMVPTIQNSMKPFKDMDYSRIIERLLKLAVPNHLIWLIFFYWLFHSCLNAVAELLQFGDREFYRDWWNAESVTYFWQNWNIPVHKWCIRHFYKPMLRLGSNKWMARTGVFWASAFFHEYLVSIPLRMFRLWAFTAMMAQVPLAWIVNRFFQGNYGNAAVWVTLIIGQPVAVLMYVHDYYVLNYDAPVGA

[14] = Metabolic stability in marmosets alamethicin-activated microsomes assessed as conversion to acyl glucuronide form after 1 hr; type: ADME, Microsome; conditions: callitrichinae sp.
[15] = Plasma clearance in marmosets at 1 to 3 mg/kg; type: ADME, organism-based; set-up: dose 1-3 mg/kg; conditions: callitrichinae sp.
CYP2C9 = CYP2C9 (Homo sapiens, UniProt P11712); assay: Inhibition of CYP2C9 at 30 uM; type: ADME
[16] = Bioavailability in dog at 1 to 3 mg/kg; type: ADME, organism-based, Canis lupus familiaris; conditions: in vivo
Hepatocyte = assay: Metabolic stability in rat hepatocytes assessed as conversion to acyl glucuronide form after 2 hrs; type: ADME, cell-based
[17] = molecular target: T4, Sterol O-acyltransferase 1 (Homo sapiens, UniProt P35610); assay: Inhibition of human ACAT1 by liquid scintillography
T4 sequence (P35610 whole entry): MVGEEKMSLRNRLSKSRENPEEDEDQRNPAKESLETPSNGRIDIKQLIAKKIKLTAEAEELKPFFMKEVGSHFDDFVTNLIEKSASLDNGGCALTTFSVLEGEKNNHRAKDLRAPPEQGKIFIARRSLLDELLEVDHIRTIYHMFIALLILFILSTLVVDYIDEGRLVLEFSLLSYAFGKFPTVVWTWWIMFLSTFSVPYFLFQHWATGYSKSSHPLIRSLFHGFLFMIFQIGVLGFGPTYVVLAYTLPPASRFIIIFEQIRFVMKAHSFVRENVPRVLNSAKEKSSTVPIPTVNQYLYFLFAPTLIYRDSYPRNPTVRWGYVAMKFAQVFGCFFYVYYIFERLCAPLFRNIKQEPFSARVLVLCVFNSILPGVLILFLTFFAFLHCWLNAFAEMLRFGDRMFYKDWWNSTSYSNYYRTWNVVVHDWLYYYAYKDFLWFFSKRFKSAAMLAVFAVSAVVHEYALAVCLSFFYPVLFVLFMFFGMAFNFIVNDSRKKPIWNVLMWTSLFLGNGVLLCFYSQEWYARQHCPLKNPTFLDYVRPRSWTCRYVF

[18] = Half life in dog at 1 to 3 mg/kg, iv; type: ADME, organism-based, Canis lupus familiaris; set-up: dose 1-3 mg/kg, route intravenous; conditions: in vivo
[19] = Metabolic stability in dog assessed as urinary excretion of acyl glucuronide form after 2 hrs; type: ADME, Canis lupus familiaris, Urine
Summary of the method: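 Parent-related material excreted as acyl glucuronide measured in a 2 h urine sample collected after dosing in dog.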

Rattus norvegicus [20] = assay: Reduction of adipose triacylglycerol synthesis in 14 hrs fasted Han-Wistar rat assessed as decrease in ratio of [3H]palmitic acid incorporation into TAG and DAG at 1 mg/kg, po after 1.5 hrs relative to control; type: functional; set-up: scale not given: the % may be the effect or the level left
Summary of the method: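 Male Han-Wistar rats (~300 g) on chow diet were given compound by oral gavage, suspended in HPMC/Tween. At 1.5 h they were anaesthetised with inactin and a bolus of [3H]-palmitic acid was given via a jugular cannula. Epididymal fat was taken 20 min later, homogenised in duplicate with [14C]-oleic acid internal standard, and lipids separated by HPLC. Result is % reduction of the TAG/DAG label ratio versus vehicle; n = 10.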

CYP2C19 = CYP2C19 (Homo sapiens, UniProt P33261); assay: Inhibition of CYP2C19 at 30 uM; type: ADME
Chain of CYP2C19 (P33261 whole entry): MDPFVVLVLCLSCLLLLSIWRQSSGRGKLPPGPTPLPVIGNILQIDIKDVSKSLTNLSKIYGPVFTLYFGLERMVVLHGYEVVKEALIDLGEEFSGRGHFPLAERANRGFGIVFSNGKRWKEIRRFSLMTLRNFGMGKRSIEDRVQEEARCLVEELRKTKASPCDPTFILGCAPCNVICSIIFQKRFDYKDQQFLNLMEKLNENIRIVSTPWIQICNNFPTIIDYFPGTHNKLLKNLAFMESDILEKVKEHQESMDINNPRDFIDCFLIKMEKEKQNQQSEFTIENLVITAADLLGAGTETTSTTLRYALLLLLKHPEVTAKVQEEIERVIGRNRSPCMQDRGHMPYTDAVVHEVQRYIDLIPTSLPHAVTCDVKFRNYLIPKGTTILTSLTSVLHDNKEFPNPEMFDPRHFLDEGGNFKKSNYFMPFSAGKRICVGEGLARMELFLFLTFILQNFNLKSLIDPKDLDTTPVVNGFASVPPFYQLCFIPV

Chain of CYP2C9 (P11712 whole entry): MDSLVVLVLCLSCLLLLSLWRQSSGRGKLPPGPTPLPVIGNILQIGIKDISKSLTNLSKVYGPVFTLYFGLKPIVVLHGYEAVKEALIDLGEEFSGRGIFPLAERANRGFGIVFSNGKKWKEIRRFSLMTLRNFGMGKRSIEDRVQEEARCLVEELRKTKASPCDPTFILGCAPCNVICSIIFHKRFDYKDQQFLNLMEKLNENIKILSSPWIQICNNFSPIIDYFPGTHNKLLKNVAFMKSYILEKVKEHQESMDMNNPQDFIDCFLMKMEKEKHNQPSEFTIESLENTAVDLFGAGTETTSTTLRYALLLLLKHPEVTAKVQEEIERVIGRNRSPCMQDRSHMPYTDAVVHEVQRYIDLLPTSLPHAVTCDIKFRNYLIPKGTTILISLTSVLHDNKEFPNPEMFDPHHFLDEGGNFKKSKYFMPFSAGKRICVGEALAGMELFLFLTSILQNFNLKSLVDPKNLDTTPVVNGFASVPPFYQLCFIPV

logD [1]: 1.9 | Stability [2]: 9% | Stability [3]: 38% | IC50 (HuTu80): 3 nM | inhibition [4]: 0% | IC50 [5]: 15 nM | clearance [6]: 1.5 mL/min/kg | half-life [7]: 7 h | half-life [8]: 9.5 h | Stability [9]: 25% | half-life [10]: 13 h | bioavailability [12]: 61% | IC50 [13]: 9 nM | Stability [14]: 15% | clearance [15]: 0.78 mL/min/kg | inhibition at 30 µM (CYP2C9): < 25% | bioavailability [16]: > 100% | Stability (Hepatocyte): 18% | IC50 [17]: 5200 nM | half-life [18]: 8.6 h | Stability [19]: 82% | inhibition at 30 µM (CYP2C19): < 25%
SMILES: CC1(C)Oc2ncnc(N)c2N=C1c1ccc(C23CCC(CC(=O)O)(CC2)CC3)cc1
Activity (Rattus norvegicus [11]): 72% | Activity (Rattus norvegicus [20]): 37%
